The results in this text go back to ChEMBL document CHEMBL1828573, “Synthesis and biological evaluation of the glycoside (25R)-3β,16β-diacetoxy-22-oxocholest-5-en-26-yl β-d-glucopyranoside: a selective anticancer agent in cervicouterine cell lines” (Eur J Med Chem, 2011).

pIC50: −log10 of the molar value. The source made the active and inactive calls. No cut-off for these calls is given here.

In data set [1] the test system is Ca-Ski. The experiment in a line: Antiproliferative activity human CaSki cells after 24 hrs by crystal violet staining. It counts as functional, cell-based. The method in brief: (§1)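 Cells in RPMI-1640 with 5% newborn calf serum, 37 °C, 5% CO2, exponential phase. Seeded at 7500 cells/well and grown 24 h, then exposed over a concentration range in ethanol vehicle; controls got 1% ethanol. After 24 h, crystal violet staining with absorbance at 590 nm. IC50 taken from the decrease in cell population.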

A short description of data set [2]: Antiproliferative activity human ViBo cells after 24 hrs by crystal violet staining. The format is functional, cell-based. The method in brief:
as §1

Data set [3] relates to HeLa. The data set can be described thus: Antiproliferative activity human HeLa cells after 24 hrs by crystal violet staining. The format is functional, cell-based. The procedure, abridged: as §1
In data set [4] the test system is PBMC. The data set can be described thus: Antiproliferative activity human PBMC assessed as proliferating cells at 33.9 uM after 72 hrs using FITC-A staining by flow cytometry. The format is cell-based. The procedure, abridged: (§2)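 Enriched lymphocytes from one healthy donor: non-adherent cells kept after 1 h at 37 °C. Labelled with CFSE for 15 min at room temperature in the dark, quenched with NCS, washed. Plated at 2 × 10^5 cells/well, unstimulated, PHA-stimulated or treated, with ethanol 1% vehicle control. Five replicates, 72 h at 37 °C. Then 1% formaldehyde fixation and flow cytometry, ≥20,000 events.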

For data set [5], the system named is PBMC. The data set can be described thus: Antiproliferative activity human PBMC assessed as non-proliferating cells at 33.9 uM after 72 hrs using FITC-A staining by flow cytometry. It counts as cell-based. The procedure, abridged:
as §2

The subject of data set [6] is Ca-Ski. The data set can be described thus: Cell cycle arrest at G1-phase in human CaSki cells at 29.5 to 33.9 uM after 24 hrs using propidium iodine staining by flow cytometry. The format is functional, cell-based. The method in brief:
(§3)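 Seeded at 10^5 cells/mL and grown 24 h, then exposed to 33.9 or 29.5 µM. Harvested with versene and fixed/permeabilized in 50% methanol in PBS. Treated with RNase (2.5 U/mL), stained with propidium iodide (0.2 mg/mL), DNA content analysed by G1, S, G2/M and SubG1.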

Data set [7] concerns Ca-Ski. The experiment in a line: Cell cycle arrest at S-phase in human CaSki cells at 29.5 to 33.9 uM after 24 hrs using propidium iodine staining by flow cytometry. It counts as functional, cell-based. The method in brief: as §3
Data set [8] has as its system Ca-Ski. The data set can be described thus: Cell cycle arrest at G2/M-phase in human CaSki cells at 29.5 to 33.9 uM after 24 hrs using propidium iodine staining by flow cytometry. The format is functional, cell-based. The procedure, abridged: as §3
The test system of data set [9] is Ca-Ski. The experiment in a line: Induction of apoptosis in human CaSki cells assessed as increase in cell nuclei released from broken cell at 29.5 to 33.9 uM after 24 hrs using propidium iodine staining by flow cytometry. The format is functional, cell-based. The procedure, abridged:
as §3

In data set [10] the test system is Ca-Ski. The experiment in a line: Induction of apoptosis in human CaSki cells assessed as decrease in DNA level at 29.5 to 33.9 uM after 24 hrs using propidium iodine staining by flow cytometry. The format is functional, cell-based. The procedure, abridged: as §3
Data set [11] in a line: Cell cycle arrest at G2/M-phase in human ViBo cells at 29.5 to 33.9 uM after 24 hrs using propidium iodine staining by flow cytometry. It counts as functional, cell-based. The procedure, abridged:
as §3

The subject of data set [12] is HeLa. The data set can be described thus: Cell cycle arrest at G2/M-phase in human HeLa cells at 29.5 to 33.9 uM after 24 hrs using propidium iodine staining by flow cytometry. The format is functional, cell-based. The method in brief: as §3
Data set [13] can be described thus: Cell cycle arrest at S-phase in human ViBo cells at 29.5 to 33.9 uM after 24 hrs using propidium iodine staining by flow cytometry. The format is functional, cell-based. The procedure, abridged:
as §3

Data set [14] relates to HeLa. The data set can be described thus: Cell cycle arrest at S-phase in human HeLa cells at 29.5 to 33.9 uM after 24 hrs using propidium iodine staining by flow cytometry. The format is functional, cell-based. The procedure, abridged: as §3
Data set [15] has as its system Ca-Ski. The data set can be described thus: Cytotoxicity against human CaSki cells assessed as LDH release at IC50 after 24 hrs by spectrophotometry. It counts as functional.
Data set [16] in a line: Cytotoxicity against human ViBo cells assessed as LDH release at IC50 after 24 hrs by spectrophotometry. The format is functional.
Data set [17] concerns HeLa. The experiment in a line: Cytotoxicity against human HeLa cells assessed as LDH release at IC50 after 24 hrs by spectrophotometry. It counts as functional.
The nature of data set [18]: Cytotoxicity against human PHA-stimulated lymphocytes assessed as LDH release at 33.9 uM after 72 hrs by spectrophotometry. The format is cell-based. The conditions noted are these: lymphocyte. The procedure, abridged:
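Lymphocytes exposed to compound or ethanol (10 µL/mL); PHA-activated lymphocytes (15 µL/mL) served as control. After 72 h, LDH released into the culture supernatant measured. Mean ± S.D. of three independent experiments with three repetitions.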

In data set [19] the test system is Ca-Ski. The data set can be described thus: Induction of apoptosis in human CaSki cells assessed as induction of active caspase-3 expression at 29.5 to 33.9 uM using FITC/DAPI staining by epifluorescence microscopy. The format is functional, cell-based. The procedure, abridged:
(§4)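 Seeded at 5 × 10^4 cells/mL in RPMI-1640 with 5% NCS for 24 h, then treated with 33.9 or 29.5 µM. Formaldehyde fixation 15 min, 0.5% Triton X-100 permeabilization, blocking. Rabbit anti-active caspase-3 (1:50), then FITC goat anti-rabbit (1:200). DAPI counterstain; fluorescence microscopy.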

Data set [20] deals with ViBo. The data set can be described thus: Induction of apoptosis in human ViBo cells assessed as induction of active caspase-3 expression at 29.5 to 33.9 uM using FITC/DAPI staining by epifluorescence microscopy. The format is functional, cell-based. The method in brief:
as §4

In data set [21] the test system is HeLa. The experiment in a line: Induction of apoptosis in human HeLa cells assessed as induction of active caspase-3 expression at 29.5 to 33.9 uM using FITC/DAPI staining by epifluorescence microscopy. The format is functional, cell-based. The method in brief: as §4
For data set [22], the system named is Ca-Ski. The data set can be described thus: Induction of apoptosis in human CaSki cells assessed as DNA fragmentation at IC50 after 24 hrs by TUNEL assay. It counts as functional, cell-based.
In data set [23] the test system is ViBo. The experiment in a line: Induction of apoptosis in human ViBo cells assessed as DNA fragmentation at IC50 after 24 hrs by TUNEL assay. The format is functional, cell-based.
Data set [24] deals with HeLa. The data set can be described thus: Induction of apoptosis in human HeLa cells assessed as DNA fragmentation at IC50 after 24 hrs by TUNEL assay. It counts as functional, cell-based.

For `CC(=O)O[C@H]1CC[C@@]2(C)C(=CC[C@H]3[C@@H]4C[C@H](OC(C)=O)[C@H]([C@H](C)C(=O)CC[C@@H](C)CO[C@@H]5O[C@H](CO)[C@@H](O)[C@H](O)[C@H]5O)[C@@]4(C)CC[C@@H]32)C1`, the Activity entry is “Dose-dependent effect” in the data set with Ca-Ski [1]; 72.09% with PBMC [4]; 27.91% with PBMC [5]; 1% with Ca-Ski [15]; 11% in [16]; 6% in the data set with HeLa [17]. In addition, the Activity result in data set [18] was “Non-toxic”. Besides, the results for the negative logarithm of the IC50 (pIC50) (in the data set on Ca-Ski [1]; in data set [2]; in the data set on HeLa [3]) were 4.47, 4.53 and 4.53, respectively. Besides, the result in the data set on Ca-Ski [6], in the data set on Ca-Ski [7] and in the data set on Ca-Ski [8] was inactive. In addition, the result (in the data set with Ca-Ski [9]; in the data set on Ca-Ski [10]; in [11]; with HeLa [12]; in [13]; with HeLa [14]) was Active. Besides, the result with Ca-Ski [19], in the data set with ViBo [20], with HeLa [21], in the data set on Ca-Ski [22], with ViBo [23] and with HeLa [24] was Active.
For the compound `CC(=O)O[C@H]1CC[C@@]2(C)C(=CC[C@H]3[C@@H]4C[C@H](OC(C)=O)[C@H]([C@H](C)C(=O)CC[C@@H](C)CO)[C@@]4(C)CC[C@@H]32)C1`, the pIC50 with Ca-Ski [1] was 4.33.
